Assay type in all cases: functional
One experiment deals with Geotrichum candidum. Briefly: Antifungal activity against Geotrichum candidum AUMC 226 assessed as diameter of growth inhibition zone at 20 mg/ml at 28 degC after 7 days. The following applies: AUMC 226, 168 h, read-out: DIZ. The essentials: (§1)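 Inocula: each fungus grown 7 days in Sabouraud's dextrose broth (30 ml per flask). Plates were 10 cm Petri dishes with 1 ml microbial suspension and 15 ml Sabouraud's dextrose agar each. Compound solutions were applied and the diameter of the growth inhibition zone was recorded.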

For experiment [1], the system named is Scopulariopsis brevicaulis. Briefly: Antifungal activity against Scopulariopsis brevicaulis AUMC 729 assessed as diameter of growth inhibition zone at 20 mg/ml at 28 degC after 7 days. The note with it: AUMC 729, 168 h, read-out: DIZ. In a few lines: as §1
In another experiment the test system is Fusarium oxysporum. Briefly: Antifungal activity against Fusarium oxysporum AUMC 5119 assessed as diameter of growth inhibition zone at 20 mg/ml at 28 degC after 7 days. The following applies: AUMC 5119, 168 h, read-out: DIZ. In a few lines:
as §1

Experiment [2] concerns Aspergillus flavus. Nature of the experiment: Antifungal activity against Aspergillus flavus AUMC 1276 assessed as diameter of growth inhibition zone at 20 mg/ml at 28 degC after 7 days. The note with it: AUMC 1276, 168 h, read-out: DIZ. The essentials:
as §1

For experiment [3], the system named is Trichophyton rubrum. Briefly: Antifungal activity against Trichophyton rubrum AUMC 1804 assessed as diameter of growth inhibition zone at 20 mg/ml at 28 degC after 7 days. The note with it: AUMC 1804, 168 h, read-out: DIZ. In a few lines: as §1
For the next experiment, the system named is Candida albicans. Briefly: Antifungal activity against Candida albicans AUMC 418 assessed as diameter of growth inhibition zone at 20 mg/ml at 28 degC after 7 days. The following applies: AUMC 418, 168 h, read-out: DIZ. The essentials: as §1
The next experiment has as its system Micrococcus luteus. Nature of the experiment: Antibacterial activity against Micrococcus luteus AUMC B-112 assessed as diameter of growth inhibition zone at 20 mg/ml at 28 degC after 48 hrs. The following applies: AUMC B-112, 48 h, read-out: DIZ. In a few lines: (§2)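 Inocula: each bacterial strain grown 48 h in nutrient broth (30 ml per flask). For the assay, 1 ml microbial suspension and 15 ml nutrient agar were poured into each 10 cm Petri plate, compound solutions were applied, and the diameter of the inhibition zone was read.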

Another experiment deals with Serratia marcescens. Briefly: Antibacterial activity against Serratia marcescens AUMC B-55 assessed as diameter of growth inhibition zone at 20 mg/ml at 28 degC after 48 hrs. The following applies: AUMC B-55, 48 h, read-out: DIZ. The essentials:
as §2

Another experiment deals with Pseudomonas aeruginosa. Briefly: Antibacterial activity against Pseudomonas aeruginosa AUMC B-73 g assessed as diameter of growth inhibition zone at 20 mg/ml at 28 degC after 48 hrs. The note with it: read-out: DIZ. In a few lines:
as §2

The next experiment has as its system Escherichia coli. Nature of the experiment: Antibacterial activity against Escherichia coli AUMC B-53 assessed as diameter of growth inhibition zone at 20 mg/ml at 28 degC after 48 hrs. The note with it: AUMC B-53, 48 h, read-out: DIZ. In a few lines:
as §2

Another experiment deals with Bacillus cereus. Briefly: Antibacterial activity against Bacillus cereus AUMC B-52 assessed as diameter of growth inhibition zone at 20 mg/ml at 28 degC after 48 hrs. The note with it: AUMC B-52, 48 h, read-out: DIZ. In a few lines:
as §2

Another experiment deals with Staphylococcus aureus. Nature of the experiment: Antibacterial activity against Staphylococcus aureus AUMC B-54 assessed as diameter of growth inhibition zone at 20 mg/ml at 28 degC after 48 hrs. The following applies: AUMC B-54, 48 h, read-out: DIZ. The essentials: as §2
In experiment [4] the test system is Aspergillus flavus. Briefly: Antifungal activity against Aspergillus flavus AUMC 3214 assessed as growth inhibition at 28 degC after 7 days. The note with it: for MIC: Aspergillus flavus, AUMC 3214, 168 h.
Experiment [5] has as its system Trichophyton rubrum. Briefly: Antifungal activity against Trichophyton rubrum AUMC 1804 assessed as growth inhibition at 28 degC after 7 days. The following applies: for MIC: Trichophyton rubrum, AUMC 1804, 168 h.

Values after ≈ are worked out from the molar mass of the structure shown.

In general, MIC refers to the smallest concentration in the dilution series that meets the test's criterion for growth inhibition.

Turning to `Cc1nn(-c2ccccc2)c2nc3c(nc12)C(=O)c1ccccc1-3`, the zone of inhibition at 20000 µg/mL (with Geotrichum candidum; in [1]; in the experiment with Fusarium oxysporum; in the experiment with Aspergillus flavus [2]; in the experiment with Trichophyton rubrum [3]; with Candida albicans) was 0 mm throughout. The zone of inhibition at 20000 µg/mL with Micrococcus luteus stood at 0 mm; in the experiment on Serratia marcescens it was 0 mm; with Pseudomonas aeruginosa, 0 mm; in the experiment with Escherichia coli, 10 mm; with Bacillus cereus, 0 mm; in the experiment with Staphylococcus aureus, 8 mm.

Regarding `Cc1nn(-c2ccccc2)c2nc3c(nc12)/C(=N\NC(N)=S)c1ccccc1-3`, the “diameter of the inhibition zone (DIZ)” value in the experiment on Aspergillus flavus [4] and in the experiment on Trichophyton rubrum [5] was 14 mm throughout. Moreover, the MIC in the experiment on Aspergillus flavus [4] is 2500 µg/mL (≈ 6490 µM); with Trichophyton rubrum [5], 300 µg/mL (≈ 778 µM). The zone of inhibition at 20000 µg/mL in the experiment with Geotrichum candidum was found to be 17 mm; in experiment [1], 0 mm; in the experiment with Fusarium oxysporum it was 0 mm; in the experiment on Aspergillus flavus [2] it was 16 mm; with Trichophyton rubrum [3], 30 mm; with Candida albicans, 0 mm. The zone of inhibition at 20000 µg/mL in the experiment on Micrococcus luteus amounted to 0 mm; in the experiment on Serratia marcescens, 0 mm; with Pseudomonas aeruginosa, 0 mm; in the experiment with Escherichia coli, 0 mm; with Bacillus cereus it was 0 mm; in the experiment on Staphylococcus aureus, 8 mm.

Take `CCOC(=O)C1S/C(=N\N=C2/c3ccccc3-c3nc4c(nc32)c(C)nn4-c2ccccc2)NC1=O` (centres undefined): the “diameter of the inhibition zone (DIZ)” value was determined as 10 mm in the experiment with Aspergillus flavus [4] and 16 mm in the experiment on Trichophyton rubrum [5]. Besides, the figures for the MIC with Aspergillus flavus [4] and in the experiment with Trichophyton rubrum [5] were 2500 µg/mL (≈ 5020 µM) and 300 µg/mL (≈ 603 µM), respectively. Besides, the zone of inhibition at 20000 µg/mL in the experiment with Geotrichum candidum amounted to 10 mm; in [1] it was 0 mm; in the experiment on Fusarium oxysporum, 0 mm; in the experiment with Aspergillus flavus [2], 13 mm; in the experiment with Trichophyton rubrum [3] it was 30 mm; in the experiment with Candida albicans it was 0 mm. Moreover, the zone of inhibition at 20000 µg/mL in the experiment with Micrococcus luteus is 0 mm; in the experiment with Serratia marcescens, 0 mm; in the experiment with Pseudomonas aeruginosa, 8 mm; in the experiment with Escherichia coli, 8 mm; in the experiment on Bacillus cereus, 0 mm; with Staphylococcus aureus, 8 mm.

For `Cc1nn(-c2ccccc2)c2nc3c(nc12)/C(=N/N=C1/NC(=O)CS1)c1ccccc1-3`, the “diameter of the inhibition zone (DIZ)” value is recorded as 10 mm in the experiment on Aspergillus flavus [4] and 12 mm with Trichophyton rubrum [5]. The MIC with Aspergillus flavus [4] stood at 5000 µg/mL (≈ 11800 µM); in the experiment on Trichophyton rubrum [5], 600 µg/mL (≈ 1410 µM). Further, the zone of inhibition at 20000 µg/mL in the experiment with Geotrichum candidum came out at 10 mm; in experiment [1], 0 mm; in the experiment with Fusarium oxysporum, 0 mm; in the experiment on Aspergillus flavus [2], 12 mm; with Trichophyton rubrum [3] it was 26 mm; in the experiment with Candida albicans, 0 mm. For the same molecule, the zone of inhibition at 20000 µg/mL was 0 mm in the experiment on Micrococcus luteus; 0 mm with Serratia marcescens; 8 mm in the experiment on Pseudomonas aeruginosa; 8 mm in the experiment with Escherichia coli; 0 mm in the experiment with Bacillus cereus; 10 mm with Staphylococcus aureus.

`Clc1ccccc1C(c1ccccc1)(c1ccccc1)n1ccnc1` [CLOTRIMAZOLE]: the “diameter of the inhibition zone (DIZ)” value in the experiment with Aspergillus flavus [4] came to 15 mm; in the experiment with Trichophyton rubrum [5] it was 35 mm. In addition, the MIC with Aspergillus flavus [4] came out at 150 µg/mL (≈ 435 µM); with Trichophyton rubrum [5], 80 µg/mL (≈ 232 µM). For the same molecule, the zone of inhibition at 20000 µg/mL with Geotrichum candidum came out at 26 mm; in [1], 28 mm; in the experiment with Fusarium oxysporum, 20 mm; with Aspergillus flavus [2], 44 mm; with Trichophyton rubrum [3], 36 mm; in the experiment with Candida albicans, 24 mm.

Regarding `Cc1nn(-c2ccccc2)c2nc3c(nc12)Cc1ccccc1-3`, the zone of inhibition at 20000 µg/mL (in the experiment with Geotrichum candidum; in experiment [1]; in the experiment with Fusarium oxysporum; with Aspergillus flavus [2]; in the experiment with Trichophyton rubrum [3]; in the experiment with Candida albicans) was 0 mm in each case. The zone of inhibition at 20000 µg/mL was 0 mm with Micrococcus luteus; 0 mm in the experiment with Serratia marcescens; 0 mm in the experiment on Pseudomonas aeruginosa; 0 mm in the experiment with Escherichia coli; 0 mm in the experiment on Bacillus cereus; 8 mm in the experiment on Staphylococcus aureus.

For the molecule `O=C(N[C@H](CO)[C@H](O)c1ccc([N+](=O)[O-])cc1)C(Cl)Cl` [CHLORAMPHENICOL], the zone of inhibition at 20000 µg/mL in the experiment with Micrococcus luteus was determined as 20 mm; in the experiment with Serratia marcescens, 20 mm; with Pseudomonas aeruginosa, 18 mm; in the experiment with Escherichia coli, 18 mm; in the experiment with Bacillus cereus, 22 mm; in the experiment with Staphylococcus aureus, 18 mm.

On to `CCOC(=O)/C(C#N)=C1\c2ccccc2-c2nc3c(nc21)c(C)nn3-c1ccccc1`, for which the zone of inhibition at 20000 µg/mL was 0 mm in the experiment on Geotrichum candidum; 0 mm in [1]; 0 mm in the experiment on Fusarium oxysporum; 0 mm with Aspergillus flavus [2]; 0 mm with Trichophyton rubrum [3]; 10 mm with Candida albicans. The zone of inhibition at 20000 µg/mL was 0 mm in the experiment with Micrococcus luteus; 0 mm in the experiment on Serratia marcescens; 8 mm with Pseudomonas aeruginosa; 8 mm in the experiment with Escherichia coli; 0 mm in the experiment on Bacillus cereus; 8 mm with Staphylococcus aureus.

As to `Cc1nn(-c2ccccc2)c2nc3c(nc12)/C(=N/N)c1ccccc1-3`, the zone of inhibition at 20000 µg/mL (in the experiment on Geotrichum candidum; in [1]; with Fusarium oxysporum; with Aspergillus flavus [2]; in the experiment with Trichophyton rubrum [3]; in the experiment with Candida albicans) was 0 mm in each case. The zone of inhibition at 20000 µg/mL in the experiment with Micrococcus luteus worked out at 0 mm; in the experiment on Serratia marcescens it was 0 mm; in the experiment with Pseudomonas aeruginosa, 0 mm; in the experiment on Escherichia coli, 8 mm; in the experiment with Bacillus cereus it was 0 mm; in the experiment on Staphylococcus aureus it was 8 mm.

On to `Cc1nn(-c2ccccc2)c2nc3c(nc12)/C(=N\O)c1ccccc1-3`, for which the zone of inhibition at 20000 µg/mL (in the experiment on Geotrichum candidum; in experiment [1]; with Fusarium oxysporum; in the experiment with Aspergillus flavus [2]; in the experiment on Trichophyton rubrum [3]; with Candida albicans) was 0 mm throughout. The zone of inhibition at 20000 µg/mL amounted to 0 mm with Micrococcus luteus; 0 mm in the experiment with Serratia marcescens; 8 mm with Pseudomonas aeruginosa; 0 mm with Escherichia coli; 0 mm in the experiment with Bacillus cereus; 8 mm with Staphylococcus aureus.

For the origin of these results see ChEMBL document CHEMBL2331494, “First synthesis and biological evaluation of indeno[2,1-e]pyrazolo[3,4-b]pyrazin-5-one and related derivatives” (2013).
